The target of experiment [1] is Histone deacetylase 2 (Homo sapiens) (UniProt Q92769). Kind of experiment: Inhibition of HDAC2 in human HeLa-S3 cell lysates assessed as remaining activity at 5 uM preincubated for 15 mins followed by HDAC-Glo substrate addition measured after 30 to 40 mins by […] relative to control. In a few lines: (§1)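 Same antibody-capture format as the other class I isoforms. HeLa-S3 lysate added at 100 μg/mL for HDAC1 and HDAC2, 1 h at 4 °C, then washed. Inhibitor in DMSO preincubated 15 min at RT; HDAC-Glo reagent added and luminescence read after 30-40 min. Concentrations are final. Signal corrected against a well without antibody; activity expressed as % of DMSO control.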

In experiment [2] the target is Histone deacetylase 1 (Homo sapiens) (UniProt Q13547). Kind of experiment: Inhibition of HDAC1 in human HeLa-S3 cell lysates assessed as remaining activity at 4 x 10^-6 M preincubated for 15 mins followed by HDAC-Glo substrate addition measured after 30 to 40 mins by […] relative to control. In a few lines:
(§2)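 HDAC1 was captured from HeLa-S3 lysate (100 μg/mL) onto wells precoated with anti-HDAC1 antibody (10 μg/mL, carbonate buffer pH 9.4) and milk-blocked, 1 h at 4 °C, then washed. Inhibitor in DMSO was added in HDAC-Glo buffer for 15 min at room temperature. HDAC-Glo reagent was added and luminescence read after 30-40 min. Concentrations are final. No-antibody background subtracted; % of DMSO control.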

The target of experiment [3] is Histone deacetylase 3 (Homo sapiens) (UniProt O15379). Put plainly: Inhibition of HDAC3 in human HeLa-S3 cell lysates assessed as remaining activity at 2 x 10^-6 M preincubated for 15 mins followed by HDAC-Glo substrate addition measured after 30 to 40 mins by […] relative to control. In a few lines: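 Antibody-capture (ELISA-type) assay: HDAC antibody coated in carbonate/bicarbonate buffer pH 9.4, wells blocked with 5% milk in TBST. HeLa-S3 lysate added at 1 mg/mL for HDAC3, 1 h at 4 °C, then washed. Inhibitor in DMSO preincubated 15 min at RT in HDAC-Glo buffer. HDAC-Glo reagent added, luminescence read after 30-40 min. Concentrations are final. Background = no-antibody well; activity given as % of DMSO control.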

In experiment [4] the target is Histone deacetylase 1 (Homo sapiens) (UniProt Q13547). Put plainly: Inhibition of HDAC1 in human HeLa-S3 cell lysates assessed as remaining activity at 1 x 10^-6 M preincubated for 15 mins followed by HDAC-Glo substrate addition measured after 30 to 40 mins by fluorimetric method relative to control. In a few lines: as §2
In experiment [5] the target is Histone deacetylase 2 (Homo sapiens) (UniProt Q92769). Put plainly: Inhibition of HDAC2 in human HeLa-S3 cell lysates assessed as remaining activity at 2 x 10^-6 M preincubated for 15 mins followed by HDAC-Glo substrate addition measured after 30 to 40 mins by fluorimetric method relative to control. An outline of the steps: as §1
For experiment [6], the target named is T1, Protein deacetylase HDAC6 (Homo sapiens) (UniProt Q9UBN7).
T1 sequence (whole entry): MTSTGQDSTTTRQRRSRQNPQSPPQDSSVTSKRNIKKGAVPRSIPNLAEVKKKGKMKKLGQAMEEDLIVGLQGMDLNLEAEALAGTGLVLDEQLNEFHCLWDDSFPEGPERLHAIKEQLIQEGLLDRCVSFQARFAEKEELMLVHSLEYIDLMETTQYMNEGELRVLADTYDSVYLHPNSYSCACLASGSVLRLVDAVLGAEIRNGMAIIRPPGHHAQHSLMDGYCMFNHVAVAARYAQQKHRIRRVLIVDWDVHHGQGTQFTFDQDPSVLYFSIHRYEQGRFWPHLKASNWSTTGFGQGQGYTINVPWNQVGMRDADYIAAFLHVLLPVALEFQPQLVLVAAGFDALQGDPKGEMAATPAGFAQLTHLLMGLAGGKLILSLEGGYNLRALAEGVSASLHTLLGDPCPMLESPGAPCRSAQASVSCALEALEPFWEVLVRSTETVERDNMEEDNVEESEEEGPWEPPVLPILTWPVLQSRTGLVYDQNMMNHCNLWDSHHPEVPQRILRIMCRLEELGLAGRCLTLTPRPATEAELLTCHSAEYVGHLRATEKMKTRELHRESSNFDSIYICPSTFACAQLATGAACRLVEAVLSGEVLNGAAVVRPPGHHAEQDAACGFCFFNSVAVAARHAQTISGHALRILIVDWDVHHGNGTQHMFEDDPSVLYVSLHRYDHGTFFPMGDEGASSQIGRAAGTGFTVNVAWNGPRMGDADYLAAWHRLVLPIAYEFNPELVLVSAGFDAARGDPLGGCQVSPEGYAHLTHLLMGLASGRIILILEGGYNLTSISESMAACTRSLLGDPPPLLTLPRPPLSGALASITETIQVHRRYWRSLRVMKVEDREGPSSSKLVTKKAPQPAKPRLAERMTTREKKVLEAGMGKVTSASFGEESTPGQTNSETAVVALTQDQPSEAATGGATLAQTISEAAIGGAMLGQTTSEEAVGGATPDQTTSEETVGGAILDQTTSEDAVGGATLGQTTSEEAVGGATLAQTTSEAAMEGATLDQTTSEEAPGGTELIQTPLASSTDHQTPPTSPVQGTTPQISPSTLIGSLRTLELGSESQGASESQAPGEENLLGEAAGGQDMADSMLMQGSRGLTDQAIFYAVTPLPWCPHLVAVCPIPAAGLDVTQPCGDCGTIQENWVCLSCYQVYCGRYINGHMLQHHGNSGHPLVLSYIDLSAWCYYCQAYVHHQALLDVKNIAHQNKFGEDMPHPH
Kind of experiment: Inhibition of HDAC6 in human HeLa-S3 cell lysates assessed as remaining activity at […] preincubated for 15 mins followed by HDAC-Glo substrate addition measured after 30 to 40 mins by […] relative to control.

Experiment [7] has as its target Histone deacetylase 3 (Homo sapiens) (UniProt O15379). Put plainly: Inhibition of HDAC3 in human HeLa-S3 cell lysates assessed as remaining activity at […] preincubated for 15 mins followed by HDAC-Glo substrate addition measured after 30 to 40 mins by […] relative to control.
Experiment [8] deals with Histone deacetylase (Homo sapiens) (UniProt Q13547+O15379+Q9UBN7+Q92769+Q9UQL6+Q8WUI4+Q9BY41+Q96DB2+P56524+Q9UKV0+Q969S8). Put plainly: Inhibition of HDAC in human HeLa-S3 cell lysates assessed as residual activity at 3 x 10^-6 M preincubated for 15 mins followed by HDAC-Glo substrate addition measured after 35 mins by […] relative to control. Type of experiment: protein assay.

Experiment [9] deals with Histone deacetylase 2 (Homo sapiens) (UniProt Q92769). Kind of experiment: Inhibition of HDAC2 in human HeLa-S3 cell lysates assessed as remaining activity at 1.6 x 10^-5 M preincubated for 15 mins followed by HDAC-Glo substrate addition measured after 30 to 40 mins by […] relative to control. An outline of the steps:
as §1

Experiment [10] addresses Histone deacetylase 1 (Homo sapiens) (UniProt Q13547). Kind of experiment: Inhibition of HDAC1 in human HeLa-S3 cell lysates assessed as remaining activity at 2 x 10^-6 M preincubated for 15 mins followed by HDAC-Glo substrate addition […] relative to control.
Experiment [11] addresses Histone deacetylase 2 (Homo sapiens) (UniProt Q92769). Put plainly: Inhibition of HDAC2 in human HeLa-S3 cell lysates assessed as remaining activity at 8 x 10^-6 M preincubated for 15 mins followed by HDAC-Glo substrate addition measured after 30 to 40 mins by […] relative to control. An outline of the steps: as §1

Histone deacetylase 2 (Homo sapiens), sequence (Q92769 whole entry, canonical isoform): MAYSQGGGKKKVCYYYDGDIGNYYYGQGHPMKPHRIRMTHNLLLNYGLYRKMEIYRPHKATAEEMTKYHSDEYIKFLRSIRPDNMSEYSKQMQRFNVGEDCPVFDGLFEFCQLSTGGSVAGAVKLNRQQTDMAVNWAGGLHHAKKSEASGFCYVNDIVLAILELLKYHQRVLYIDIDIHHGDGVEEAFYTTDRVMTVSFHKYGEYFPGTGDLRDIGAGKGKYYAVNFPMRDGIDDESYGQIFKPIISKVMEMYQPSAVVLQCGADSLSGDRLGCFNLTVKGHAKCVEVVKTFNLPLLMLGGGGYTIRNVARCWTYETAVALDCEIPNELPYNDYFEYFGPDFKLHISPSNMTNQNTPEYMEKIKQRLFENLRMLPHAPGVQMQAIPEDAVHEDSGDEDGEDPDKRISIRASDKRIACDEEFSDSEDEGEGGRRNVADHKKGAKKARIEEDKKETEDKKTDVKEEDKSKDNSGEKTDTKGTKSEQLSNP
Histone deacetylase 1 (Homo sapiens), sequence (Q13547 whole entry): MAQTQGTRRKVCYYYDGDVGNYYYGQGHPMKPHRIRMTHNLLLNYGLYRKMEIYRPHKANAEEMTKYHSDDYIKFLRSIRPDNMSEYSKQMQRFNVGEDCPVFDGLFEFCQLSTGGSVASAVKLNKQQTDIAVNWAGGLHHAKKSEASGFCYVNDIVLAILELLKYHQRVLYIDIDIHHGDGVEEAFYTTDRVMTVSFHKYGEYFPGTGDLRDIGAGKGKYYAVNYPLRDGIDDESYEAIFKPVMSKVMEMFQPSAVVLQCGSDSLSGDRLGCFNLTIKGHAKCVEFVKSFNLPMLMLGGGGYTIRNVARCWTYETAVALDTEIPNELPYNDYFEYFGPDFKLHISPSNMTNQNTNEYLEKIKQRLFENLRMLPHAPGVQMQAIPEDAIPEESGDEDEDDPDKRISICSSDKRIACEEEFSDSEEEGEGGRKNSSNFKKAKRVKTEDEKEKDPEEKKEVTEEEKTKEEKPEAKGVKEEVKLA
Histone deacetylase 3 (Homo sapiens), sequence (O15379 whole entry): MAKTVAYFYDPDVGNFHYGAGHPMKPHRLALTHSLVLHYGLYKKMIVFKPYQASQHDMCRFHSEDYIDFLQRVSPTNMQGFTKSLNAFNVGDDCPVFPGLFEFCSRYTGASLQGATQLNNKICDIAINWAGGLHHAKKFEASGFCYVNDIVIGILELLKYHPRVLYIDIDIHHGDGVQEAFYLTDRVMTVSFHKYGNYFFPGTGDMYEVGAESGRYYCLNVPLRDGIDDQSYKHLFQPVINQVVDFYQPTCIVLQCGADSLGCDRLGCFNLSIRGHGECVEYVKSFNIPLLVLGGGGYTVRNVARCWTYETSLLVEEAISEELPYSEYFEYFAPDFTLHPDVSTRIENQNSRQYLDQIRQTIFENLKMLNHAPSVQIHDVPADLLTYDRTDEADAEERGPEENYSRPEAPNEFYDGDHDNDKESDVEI

Take `O=C(CCC(CCCC(=O)Nc1ccccc1)Cc1ccccc1)NO` (racemic): in experiment [1], the Activity stood at 92%.

`CCC(CCCC(=O)Nc1ccccc1)CCC(=O)NO` (stereo unspecified): the Activity in experiment [2] was determined as 58%; in experiment [3], 71%; in experiment [4], 81%; in experiment [5], 69%; in experiment [6] it was 18%; in experiment [7], 71%. Besides, the Activity in [8] came out at 92%; in [9], 23%; in [10] it was 68%; in experiment [11], 34%.
